First the molecules themselves.
B1: tRNA (parent)
chain: GUUCCGUUGGCGUAAUGGUAACGCGUCUCCCUCCUAAGGAGAAGACUGCGGGUUCGAGUCCCGUACGGAACG

Fewer inactive variants are shown than the library holds. Some results are limits rather than exact numbers.

This is an account of results in the RNAGym collection of RNA variant scans (doi:10.1126/science.aae0568).

In this data set the parent is B1. Kind of data set: yeast fitness relative to wild type (ratio to wild type); higher = fitter; tRNA-Arg(CCU), competitive growth, 37 C, YPD. The gist of the method:
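The tRNA-Arg(CCU) gene variants were made by chemical synthesis with a 3% per-site mutation rate at 69 sites and inserted at the native genomic locus of Saccharomyces cerevisiae. After pooling, the strains were competed in YPD at 37°C for 24 hours in six parallel replicates. Gene amplicons from the start population and each end population were read by 100-nucleotide paired-end sequencing, and Darwinian fitness relative to wild type was taken from genotype frequency changes. Genotypes needed ≥ 100 starting reads, and estimates < 0.5 were set to 0.5.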
Turning to GUUCCGUUGGCGUAAUGGUAACGCGUCUCCCUCCAAAGGAGAAGAAUGCGGGUUAGAGUCCCGUACGGUACG, the yeast fitness is at most 0.5.
Take GUUCCGUUGGCGUAAUGGUAACGCGUCUCCCUCCAAGGGAGAAGACUGAGGGUUCGAGUCCCGUACGGAACG: the yeast fitness was at most 0.5.
In the case of GUUCCGUUGGCGUAAUGGUAACGCGUCUCCCUCCCAAGGAGACGACUGCGGGUUCGAGUCCCGUACGGAACG, the yeast fitness was 0.927.
Regarding GUUCCGUUGGCGUAAUGGUAACGCGUCUCCCUCCCAAGGAGAUGACUGCGGGUUCGAGUCCCGUACGGAACG, the yeast fitness was 0.971.
As for GUUCCGUUGGCGUAAUGGUAACGCGUCUCCCUCCCAAGGAGAGGACUGCGGGUUCGAGUCCCGUACGGAACG, the yeast fitness was 0.783.
For the variant GUUCCGUUGGCGUAAUGGUAACGCGUCUCCCUCCACAGGAGAAGACUGCGGGUUCGAGUCCCGUAAGGAACG, the yeast fitness was at most 0.5.
Take GUUCCGUUGGCGUAAUGGUAACGCGUCUCCCUCCAAAGGAGAAGCCUGCGGGUUCGAGUCCCGUACGGAACG: the yeast fitness was found to be 0.576.
In the case of GUUCCGUUGGCGUAAUGGUAACGCGUCUCCCUCUCAAGGAGAAGACUGCGGGUUCGAGUCCCGUACGGAACG, the yeast fitness amounted to 0.607.
Consider GUUCCGUUGGCGUAAUGGUAACGCGUCUCCCUCCAAAGGUGAAGACUGCGGGUUCGUGUCCCGUACGGAACG, for which the yeast fitness worked out at 0.625.
With GUUCCGUUGGCGUAAUGGUAACGCGUCUCCCUCCAAAGGAGAAGCCUGCGGGUUCAAGUCCCGUACGGAACG the figure was 0.636; with GUUCCGUUGGCGUAAUGGUAACGCGUCUCCCUCCAAAGGAGUUGACUGCGGGUUCGAGGCCCGUACGGAACG, 0.541.
In the case of GUUCCGUUGGCGUAAUGGUAACGCGUCUCCCUCCAAAGGAGAAGACUGCGGGUUCGAGUGCCAUACGGAACG, the yeast fitness came to 0.503.
Turning to GUUCCGUUGGCGUAAUGGUAACGCGUCUCCCUCCAAAGGAGAAGACUGGGGGUUCGAGUACCGUACGGAACG, the yeast fitness is at most 0.5.
With GUUCCGUUGGCGUAAUGGUAACGCGUCUCCCUCCCAAGGAGACGACUGCGGGUUGGAGUCCCGUUCGGAACG the figure was at most 0.5; with GUUCCGUUGGCGUAAUGGUAACGCGUCUCCCUCCAAAGGAGAAGACUGCGGGUUCGAGUCCCGUGCGGAACG, 0.751.
As to GUUCCGUUGGCGUAAUGGUAACGCGUCUCCCUCCAAAGGAGAAGACUGCGGGUCCGAGUCGCGUACGGAACG, the yeast fitness was 0.645.
Turning to GUUCCGUUGGCGUAAUGGUAACGCGUCUCCCUCUUAAGGAGAAGACUGCGGGUUCGACUCCGGUACAGAACG, the yeast fitness is at most 0.5.
Take GUUCCGUUGGCGUAAUGGUAACGCGUCUCCCUCCAAAGGAGAAGACUGUGGGUUCGAGUCCCGUACGGAACG: the yeast fitness was 0.761.
With GUUCCGUUGGCGUAAUGGUAACGCGUCUCCCUCCAAAGGAGAAGACUGCGGGUUCGUGCCCCGUACGGAACG, the yeast fitness is at most 0.5.
Turning to GUUCCGUUGGCGUAAUGGUAACGCGUCUCCCUCCCAAGGAGAUGACAGCGGGUUCGAGUCCCGUACGGAACG, the yeast fitness was at most 0.5.
With GUUCCGUUGGCGUAAUGGUAACGCGUCUCCCUCUUAAGGAGAAGACUGCGGGUUCGAGUCCCGUACGCAACG, the yeast fitness was found to be 0.773.
For the variant GUUCCGUUGGCGUAAUGGUAACGCGUCUCCCUCCCAAGGCGAAGACUGCGGGUUCGAGUCCCGUACGGAACG, the yeast fitness stood at 0.795.
For the variant GUUCCGUUGGCGUAAUGGUAACGCGUCUCCCUCCCAAGGGGAAGACUGCGGGUUCGAGUCCCGUACGGAACG, the yeast fitness was determined as 0.711.
With GUUCCGUUGGCGUAAUGGUAACGCGUCUCCCUCUUAAGGAGAAGACUGCGGGUUCGAGACCCGUACGGAACG, the yeast fitness was found to be 0.762.
Turning to GUUCCGUUGGCGUAAUGGUAACGCGUCUCCCUCUCAAGGCGAAGACUGCGGGUUCGAGUCCCGUACGGAACG, the yeast fitness was at most 0.5.
As to GUUCCGUUGGCGUAAUGGUAACGCGUCUCCCUCCAAAGGAGAAGACUGCGGGUUCGCGUCCUGUACGGAACG, the yeast fitness is at most 0.5.
Consider GUUCCGUUGGCGUAAUGGUAACGCGUCUCCCUCCAAACGAGAAGACUGCGGGUUCGAGUCCCGUACGGAACG, for which the yeast fitness stood at 0.527.
As to GUUCCGUUGGCGUAAUGGUAACGCGUCUCCCUCUGAAAGAGAAGACUGCGGGUUCGAGUCCUGUCCAGAACG, the yeast fitness is at most 0.5.
Turning to GUUCCGUUGGCGUAAUGGUAACGCGUCUCCCUCUUAAGGAGAAGACUGCGGGUUCGAAUCCCGUUCGGAACG, the yeast fitness came out at 0.618.
As for GUUCCGUUGGCGUAAUGGUAACGCGUCUCCCUCCCAAGGAGCAGACUGCAGGUUCGAGUCCCGUACGGAACG, the yeast fitness is at most 0.5.
GUUCCGUUGGCGUAAUGGUAACGCGUCUCCCUCUUAAGGAGAAGACUGCGGCUUCGAGUCCCGUACGGAUCG: the yeast fitness was at most 0.5.
In the case of GUUCCGUUGGCGUAAUGGUAACGCGUCUCCCUCCAAAGGAGAAGACUGCGGAUUCGAGUCCCGUACGGAACG, the yeast fitness was 0.532.
For GUUCCGUUGGCGUAAUGGUAACGCGUCUCCCUCUUAAGGAGAAGACUGCGUGUUCGAGUUCUGUCCGGGACG, the yeast fitness is at most 0.5.
Take GUUCCGUUGGCGUAAUGGUAACGCGUCUCCCUCCAAAGGAGCAGACUGCGGGUUCGAGUCCCGUACGGAACG: the yeast fitness was 0.643.
On to GUUCCGUUGGCGUAAUGGUAACGCGUCUCCCUCCAAAGGAGAAGACUGCGGGUUCGAGUACCGUUCGGAGCG, for which the yeast fitness is at most 0.5.
Take GUUCCGUUGGCGUAAUGGUAACGCGUCUCCCUCCAUAGAAGAAGACUGCGGGUUCGAGUCCCGUACGGAACG: the yeast fitness stood at 0.567.
Regarding GUUCCGUUGGCGUAAUGGUAACGCGUCUCCCUCCAAAGGAGAAGACUGCGGGUUCGAGCCCUGUAUGGAACG, the yeast fitness was determined as 0.645.
Take GUUCCGUUGGCGUAAUGGUAACGCGUCUCCCUCCAAAGGAAAAGACUGCGGGUUUGAGUCCCGUACGGAACG: the yeast fitness worked out at 0.539.
